TAAR1 ag – human TAAR1 agonists, primary screen, Fluo-8 calcium fluorescence, CHO RD-HGA16 cells. vehicle wells 0%, saturating PEA agonist 100%. Trace amine-associated receptor 1 (Homo sapiens), Q96RJ0. hit rate 0.99% among 360,000. activation, % at 3 µM. AID 624467, 2012;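 active = activation above the mean activation of all test compounds in the run plus 3 SD, cut at about 38% in these data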
Target sequence (Q96RJ0 whole entry, looked up): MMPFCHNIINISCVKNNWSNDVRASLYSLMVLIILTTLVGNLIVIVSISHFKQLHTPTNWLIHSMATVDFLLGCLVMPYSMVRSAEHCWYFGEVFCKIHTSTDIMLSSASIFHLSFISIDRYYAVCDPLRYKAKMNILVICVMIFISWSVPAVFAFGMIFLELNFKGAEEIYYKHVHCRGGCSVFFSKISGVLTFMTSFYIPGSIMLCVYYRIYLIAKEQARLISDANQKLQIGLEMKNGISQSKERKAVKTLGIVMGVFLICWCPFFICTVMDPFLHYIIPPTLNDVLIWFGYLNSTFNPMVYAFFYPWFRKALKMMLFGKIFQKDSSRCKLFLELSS
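Assay system: CHO-derived RD-HGA16 cells with stable Gα16 and human TAAR1; timing: 17-24 h seeding, 75 min 37 °C dye, 30 min RT; read-out: % activation from peak over basal fluorescence ratio, DMSO-to-PEA scaled; measured by: kinetic Fluo-8 calcium fluorescence; benchmarks: low control DMSO, high control PEA (EC100); doses: 3 µM single concentration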
OX1R antag-1 – antagonists of human orexin 1 receptor (OX1R) | Orexin/Hypocretin receptor type 1 (Homo sapiens), O43613 | OX1R-expressing cells, FRET antagonist read-out | inhibition, % at 6.6 µM | hit rate 1.8% among 330,000 | AID 485270, 2010; in the data active = inhibition mostly above about 38%, no sharp cut-off; inactive = mostly below about 40%;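 also: 0% = agonist challenge alone and 100% = reference antagonist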
GPR7 antagonist – GPR7 receptor antagonists, primary screen, cell-based, fluorescence, single concentration. GPR7-expressing cells, fluorescence antagonist assay. hit rate 1.1% among 290,000. AID 1861, 2009. inhibition, % at 4.4 µM; in the data active = inhibition above about 16%, passing the limit was not always enough;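 also: cells stimulated with the agonist NPW; 0% = agonist with vehicle and 100% = vehicle without agonist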
Target sequence (P48145 whole entry, looked up): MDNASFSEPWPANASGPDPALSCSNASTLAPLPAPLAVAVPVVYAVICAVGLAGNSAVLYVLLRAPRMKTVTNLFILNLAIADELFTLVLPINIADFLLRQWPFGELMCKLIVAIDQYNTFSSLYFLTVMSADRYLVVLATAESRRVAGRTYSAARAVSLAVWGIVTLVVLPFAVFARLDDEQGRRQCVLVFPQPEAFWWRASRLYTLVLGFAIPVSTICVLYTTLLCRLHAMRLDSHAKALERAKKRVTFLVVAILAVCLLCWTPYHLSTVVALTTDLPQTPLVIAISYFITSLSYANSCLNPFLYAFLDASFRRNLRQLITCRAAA
CHO parental Ca – ATP-evoked calcium signal inhibitors, parental CHO, primary screen, counter-screen for OX1R antagonist project, cell-based, fluorescence, Fluo-8 calcium dye; hit rate 0.63% among 330,000; parental CHO-K1, ATP-induced calcium, Fluo-8 fluorescence; inhibition, % at 5.6 µM;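 active = inhibition above that plate's mean sample inhibition plus 3 SD, cut at about 26% in these data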;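 also: 0% = ATP-challenged DMSO wells and 100% = DMSO wells without ATP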
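material = parental CHO cells | also added = ATP as calcium-mobilizing challenge | dosing = single point at 5.6 µM | detection = intracellular calcium via Fluo-8 no-wash fluorescent dye | read-out = % inhibition | benchmarks = low control ATP plus DMSO, high control DMSO only | repeats = one well per compound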
TAAR1 antagonist – human TAAR1 antagonists, primary screen, Fluo-8 calcium fluorescence, CHO RD-HGA16 cells; antagonist; hit rate 1.5% among 360,000; AID 624466, 2012; inhibition, % at 3 µM;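 active = inhibition above a per-plate cutoff, the mean inhibition of test compounds on that plate plus 3 SD, cut at about 49% in these data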;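 also: 0% = DMSO plus EC80 beta-PEA response and 100% = DMSO alone without agonist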
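Test system – hTAAR1-expressing CHO RD-HGA16 cells, Gα16-coupled · Also added – β-PEA at EC80 concentration, post-compound challenge · Compound – 3 µM, single point · Incubation – dye loading 75 min at 37 °C, then 30 min room temperature · Measured by – Fluo-8 intracellular calcium dye fluorescence, real-time kinetic reads · Benchmarks – vehicle and agonist controls · Replicates – singlicate, one well per test compound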
OX1R antag-2 – OX1R (HCRTR1) antagonists, primary screen, fluorescence, CHO/OX1R cells, Fluo-8 calcium, orexin A. Orexin/Hypocretin receptor type 1 (Homo sapiens), O43613. Fluo-8 calcium fluorescence. inhibition, % at 5 µM. hit rate 0.43% among 330,000;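 active = inhibition above its plate's threshold, mean inhibition of all tested compounds on the plate plus 3 SD, cut at about 37% in these data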;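 also: 0% = orexin A challenge wells and 100% = SB-334867-A antagonist wells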
GPR7 antag cf – GPR7 receptor antagonists, confirmation, cell-based, fluorescence, single concentration; inhibition, % at 4.4 µM; AID 1952, 2009; hit rate 52% among 2,400; shares compounds with GPR7 antagonist; GPR7-expressing cells, calcium fluorescence antagonist mode; in the data active = inhibition above about 24%;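 also: stimulated with the GPR7 agonist NPW; 0% = agonist plus vehicle and 100% = vehicle alone without agonist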
MCHR1 antagonist – MCHR1 antagonists in cells, counter-screen for GPR7 antagonist project, cell-based, fluorescence, human; MCHR1-expressing cells, fluorescence antagonist assay; hit rate 62% among 2,400; inhibition, % at 4.4 µM; shares compounds with GPR7 antagonist; in the data active = inhibition above about 22%;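 also: 0% = vehicle with agonist and 100% = vehicle without agonist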
Starred values were filed as active, the others as inactive; · = not tested or not shown. Most compounds without a hit are left out; they make up all but 4.6% or so of the library.

SMILES	TAAR1 ag	OX1R antag-1	GPR7 antagonist	CHO parental Ca	TAAR1 antagonist	OX1R antag-2	GPR7 antag cf	MCHR1 antagonist
CC(C)N(C(=O)[C@H]1C[C@H](CC(=O)NC(C)(C)C)C(=O)N2CCc3c([nH]c4cc(-c5ccco5)ccc34)[C@]12C)C(C)C	0	2	·	-37	-23	-49	·	·
O=C(Nc1ccc2c(c1)OCO2)Nc1ccc2c(c1)OCO2	12	5	-13	-2	-13	-8	·	·
CCOc1ccc(-c2cnc(NCc3cccc4ccccc34)n2CCOC)cc1	7	8	19	23	14	20	·	·
O=C(Oc1ccc(C(=S)N2CCOCC2)cc1)c1ccccc1	2	11	42*	2	19	-17	26*	15
CCN1C(=O)C(CC(=O)Nc2ccc(OC)cc2)N(Cc2ccc(OC)c(OC)c2)C1=S (configuration not stated)	9	2	-9	-16	-29	-24	·	·
O=C(Cc1ccc(S(=O)(=O)N2CCCCC2)s1)Nc1ccc(F)cc1F	1	14	35*	-4	-13	-7	20	19
CCc1ccccc1NC(=O)COc1ccc(C(=S)N2CCCC2)cc1	4	46*	23*	-15	9	-1	-9	2
COc1cc(/C=C2\N=C(c3ccccc3)OC2=O)ccc1OC(C)=O	4	19	25*	-16	7	-11	-6	7
Cc1ccc(CN(C)C(=O)c2cc(S(=O)(=O)N3CCOCC3)ccc2F)o1	0	-1	·	-8	-14	-28	·	·
C=CC[C@@H](CC(=O)N[C@@H](CO)Cc1ccccc1)C(=O)NC[C@@H](OC(=O)[C@@H](CC=C)Cc1ccc(F)cc1)c1ccccc1	11	3	·	-5	6	-12	·	·
OC(CNCc1ccco1)Cn1c2ccccc2c2ccccc21 (configuration not stated)	20	10	21*	10	-11	3	19	14
Cc1nc2ccc(C(=O)N3CCCC(CO)(Cc4ccc(F)cc4F)C3)cc2nc1C (configuration not stated)	6	11	32*	-19	4	-35	-10	12
C/C(CC(=O)Nc1ccccc1C)=N\NC(=O)Cc1csc(N)n1	0	15	3	3	-10	-5	·	·
Nc1ccc2c(c1)C(=O)c1cc([N+](=O)[O-])ccc1-2	-1	·	·	·	-4	·	·	·
CN(NS(=O)(=O)c1ccccc1)c1nc2ccccc2nc1C(F)(F)F	6	42	-4	-15	-10	-3	·	·
COCCNC(=O)Cn1c(=O)n(CCCCCC(=O)NCc2ccc3c(c2)OCO3)c(=O)c2sccc21	·	7	29*	-13	·	-13	-7	-4
COc1cccc(OCc2nc3ccccc3[nH]2)c1	-1	5	-11	-20	-7	-20	·	·
CN(C)S(=O)(=O)c1cccc(NC(=O)c2cc3ccccc3o2)c1	28	21	-6	-2	18	-7	·	·
CCCCN(CCCC)CC(O)CN(c1cc([N+](=O)[O-])ccc1OC)S(=O)(=O)c1ccccc1 (configuration not stated)	2	16	36*	-25	-14	-26	41*	34*
CCOc1ccc(N(CC(=O)N2CCN(c3ccccc3OC)CC2)S(=O)(=O)c2ccc(F)cc2)cc1	-2	·	-15	·	15	·	·	·
O=C(Nc1nc2c(F)cc(F)cc2s1)C1CC1	2	2	23*	1	-21	-9	20	34*
O=C(CCCc1cccs1)N1CCN(S(=O)(=O)c2ccccc2Br)CC1	8	13	29*	-6	6	-27	11	25*
NS(=O)(=O)c1ccc(CNC(=O)Cc2cccs2)cc1	3	-6	-8	1	-5	-4	·	·
Cc1ccc([N+](=O)[O-])cc1NC(=O)Cc1ccc(F)cc1	0	11	-4	-3	10	-10	·	·
O=C(NCc1ccccc1)c1c(Cl)nc(Cl)c(Cl)c1Cl	-3	11	76*	1	9	7	87*	45*
SMILES	TAAR1 ag	OX1R antag-1	GPR7 antagonist	CHO parental Ca	TAAR1 antagonist	OX1R antag-2	GPR7 antag cf	MCHR1 antagonist
COc1ccc(C2C(O)C(c3c[nH]c4ccccc34)=NN2C(=O)CCl)cc1 (configuration not stated)	3	14	22*	-6	15	-2	39*	47*
COc1ccc(C(=O)Nc2cccc([N+](=O)[O-])c2)cc1Br	19	25	6	9	7	-1	·	·
CCCC(c1nnnn1C1CCCCC1)N1CCN(C2CCCC2)CC1 (configuration not stated)	4	5	22*	-21	1	-20	22	17
O=C(NC1CCCC1)C(c1ccccc1)N(Cc1ccco1)C(=O)Cc1cccs1 (configuration not stated)	2	33	42*	-23	25	-14	35*	21
CN1CCCC(CN2c3ccccc3Sc3ccccc32)C1 (configuration not stated)	18	24	35*	8	4	1	51*	34*
CCOC(=O)c1c(NC(=O)COC(=O)CCS(=O)(=O)c2ccc(C)cc2)sc(C)c1C	7	7	4	-16	3	-22	·	·
CC(Sc1ncn[nH]1)C(=O)NCc1ccccc1 (configuration not stated)	4	11	2	-5	-27	-7	·	·
Oc1cc(Nc2ccccc2)cc2cccnc12	7	27	·	2	5	6	·	·
CCSc1nsc(NC(=O)Nc2ccc(F)cc2F)n1	·	43*	54*	74*	·	15	52*	55*
COc1ccc(-n2c(C)cc(C(=O)COc3ccc(-n4cnnn4)cc3)c2C)cc1	1	1	28*	-2	-1	-10	12	24*

Bioassay records (PubChem)
